Measurements from PMC6716794 (Biochemistry, 2019).
Entries after “also recorded” stand apart in the source; their conditions may differ.

Experiments:
[1] = tested on: thrombin ABE I; conditions: ligand bound to ABE II; cited from earlier work
[2] = target: T1, ProT (prothrombin), pro-ABE I (Homo sapiens, UniProt P00734); assay: 1D proton line broadening with ProT; type: binding; conditions: NMR buffer pH 6.5, 25 °C
Method in brief: (§1)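 Human plasma proteins: prothrombin, and thrombin blocked with PPACK (4:1 PPACK:thrombin, 37 °C, 30 min). Both were exchanged by ultrafiltration into NMR buffer (25 mM H3PO4, 150 mM NaCl, 0.2 mM EDTA, pH 6.5), and concentrations were set by E1%280 (13.8 prothrombin, 18.3 thrombin). Peptide at about 10-fold excess. Peptide 1H spectra were compared with and without enzyme.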

[3] = tested on: PPACK-thrombin, ABE I; assay: 1D proton line broadening with PPACK-thrombin; type: binding, human; conditions: NMR buffer pH 6.5, 25 °C
Method in brief: as §1

[4] = target: T1, ProT (prothrombin), pro-ABE I; assay: 1D and 2D 1H,15N-HSQC NMR titration with ProT; type: binding; conditions: [15N]-labeled at F55, K51, E53, D58 and E60; pH 6.5, 25 °C
Method in brief: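 Human plasma prothrombin buffer-exchanged into NMR buffer (25 mM H3PO4, 150 mM NaCl, 0.2 mM EDTA, pH 6.5). 15N-labeled PAR1 peptide held constant at 50 μM while protein was serially diluted from 115 or 150 μM. 1D/2D 1H,15N-HSQC shifts were fitted to a quadratic binding equation for KD, with Monte-Carlo errors assuming 10% dilution error. Titrations were run at least in duplicate.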

## GpIbα: platelet receptor glycoprotein GpIbα, binds thrombin ABE II
[1]
  Effect on affinity of thrombomodulin TM456 for thrombin ABE I: the affinity of thrombomodulin TM456 for ABE I decreases

## PAR1G (49–62, P54G): weak binding PAR1 variant, residues 49–62 with P54G (NDKYEGFWEDEEKN; UniProt P25116 49-62, looked up, fragment P54G)
[2]; 830 μM PAR1G with 83 μM ProT
  1D proton line broadening with ProT (PAR1G): 1D proton line broadening could still be observed
[3]; 870 μM PAR1G with 87 μM PPACK-thrombin
  1D proton line broadening with mature thrombin (PAR1G): increased further with the mature thrombin; also recorded: the interactions increased upon formation of mature thrombin
[4]
  Binding with pro-ABE I on ProT: very weak binding with pro-ABE I on ProT

## PAR1P (49–62, P54): native PAR1 sequence peptide, residues 49–62, P54 (NDKYEPFWEDEEKN; UniProt P25116 49-62, looked up, fragment)
[2]; 780 μM PAR1P with 59 μM ProT, residues D50, K51, E53, F55, D58, E60
  1D proton line broadening with ProT (PAR1P): Substantial amide proton peak broadening; also recorded: moderate interactions with ProT
[3]; 900 μM PAR1P with 97 μM PPACK-thrombin
  1D proton line broadening with PPACK-thrombin (PAR1P): increase in line broadening; also recorded: the interactions increased upon formation of mature thrombin
